Results on 14 compounds are retold here after PubChem BioAssay.

The nature of assay [1]: inhibitors of TNFa-induced NFkB p65 translocation, primary screen, imaging, HUVEC, MLSMR starter and 10KST1 sets (AID 438;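 active = inhibition above 20% together with a positive visual image hit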;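 note: compound added about 3h40 before a 20 min TNFalpha stimulation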;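 for inhibition: signal is the nuclear over cytoplasmic p65 intensity ratio per well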). Particulars: HUVEC TNFa-induced p65 nuclear translocation; cell count: measured here: nuclei count (cytotoxicity indicator), at 2.08 µM; inhibition: at 2 µM, stronger effect = higher value, 0% TNFa-plus-vehicle, 100% no-TNFa wells.
Assay [2] in a line: inhibitors of E-selectin induction by TNFa, primary screen, imaging, HUVEC, immunofluorescence, MLSMR starter and 10KST1 sets (AID 487;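 active = visually confirmed hit in the image check and inhibition above 20%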;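 for inhibition: signal is fraction of cell area covered by stained E-selectin grains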;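 for nuclei count: 100% = median nuclei count of all wells on the same plate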). Particulars: HUVEC TNFalpha-induced E-selectin immunofluorescence imaging, at 2 µM; inhibition: stronger effect = higher value; nuclei count: measured here: cell number, toxicity.
Assay [3] in a line: DUSP6 inhibitors restoring Erk phosphorylation by chemical complementation, primary imaging in DUSP6-transfected HeLa (AID 609).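 For inhibition: phospho-Erk level distribution per well compared with pooled transfected vehicle control wells.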 Particulars: HeLa MKP-3 transfected, phospho-Erk imaging KS statistic, at 10 µM, cells stimulated with TPA for 15 min.
The target in assay [4] is Dual specificity protein phosphatase 6 (Homo sapiens) (UniProt Q16828). The assay is described as above. Particulars: HeLa MKP-3 transfected, phospho-Erk imaging KS statistic; at 10 µM; stronger effect = higher value; cells stimulated with TPA for 15 min.
Dual specificity protein phosphatase 6 (Homo sapiens), sequence (Q16828 whole entry, looked up): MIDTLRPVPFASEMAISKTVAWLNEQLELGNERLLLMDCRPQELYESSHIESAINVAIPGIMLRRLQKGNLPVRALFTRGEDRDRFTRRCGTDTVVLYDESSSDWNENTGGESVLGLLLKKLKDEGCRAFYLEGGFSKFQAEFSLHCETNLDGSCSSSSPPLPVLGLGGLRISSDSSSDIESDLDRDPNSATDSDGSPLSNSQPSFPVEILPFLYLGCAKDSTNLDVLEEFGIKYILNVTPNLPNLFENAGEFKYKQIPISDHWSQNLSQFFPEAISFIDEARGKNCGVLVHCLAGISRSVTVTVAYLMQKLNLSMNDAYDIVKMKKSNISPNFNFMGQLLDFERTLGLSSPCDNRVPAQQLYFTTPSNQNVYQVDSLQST
Assay [5] deals with Voltage-gated potassium channel subunit beta-2 (Rattus norvegicus) (UniProt P62483). Briefly: KvBeta enzyme negative modulators, primary screen, biochemical, NADPH fluorescence (AID 622;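 active = fluorescence slope higher than the sample average by over 3 SD, cut at about -0.22 in these data, passing the limit was not always enough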;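 note: slope of raw intensity against log time taken from 70 to 1610 s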). Particulars: recombinant KvBeta, 4-cyanobenzaldehyde reduction, at 10 µM, stronger effect = higher value.
Voltage-gated potassium channel subunit beta-2 (Rattus norvegicus), sequence (P62483 whole entry, looked up): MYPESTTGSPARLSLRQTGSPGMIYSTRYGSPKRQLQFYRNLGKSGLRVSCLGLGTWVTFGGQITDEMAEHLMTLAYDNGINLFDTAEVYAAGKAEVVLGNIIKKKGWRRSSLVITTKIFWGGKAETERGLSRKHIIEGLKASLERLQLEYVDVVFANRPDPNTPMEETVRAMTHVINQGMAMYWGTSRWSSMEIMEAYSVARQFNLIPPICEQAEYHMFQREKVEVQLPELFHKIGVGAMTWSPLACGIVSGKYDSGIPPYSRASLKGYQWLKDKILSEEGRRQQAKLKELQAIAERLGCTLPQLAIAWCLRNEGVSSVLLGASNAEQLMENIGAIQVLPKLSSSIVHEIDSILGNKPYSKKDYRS
The target is the same in assay [6]. Briefly: KvBeta positive modulators, primary screen, biochemical, NADPH fluorescence (AID 623;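 active = NADPH fluorescence slope more negative than the mean of all samples by about 3 SD, 99.7% confidence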;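 note: fluorescence intensity change per second fitted from 20 to 320 s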). Particulars: Recombinant KvBeta, NADPH fluorescence decrease slope, 10 min; at 10 µM; stronger effect = lower value.
In assay [7] the target is Alpha-2C adrenergic receptor (Homo sapiens) (UniProt P18825). Put plainly: modulators of alpha2C/GIRK thallium flux, primary screen, cell-based, HEK293 alpha2C/GIRK1/2 (AID 624;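 active = fluorescence slope after compound addition differing from the mean of all screened samples at 99.7% confidence, in either direction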;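 note: slope of fluorescence ratio to pre-addition baseline per second over 15 to 24 s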). Particulars: thallium flux BTC fluorescence, at 10 µM, actives lie on both sides.
Alpha-2C adrenergic receptor (Homo sapiens), sequence (P18825 whole entry, looked up): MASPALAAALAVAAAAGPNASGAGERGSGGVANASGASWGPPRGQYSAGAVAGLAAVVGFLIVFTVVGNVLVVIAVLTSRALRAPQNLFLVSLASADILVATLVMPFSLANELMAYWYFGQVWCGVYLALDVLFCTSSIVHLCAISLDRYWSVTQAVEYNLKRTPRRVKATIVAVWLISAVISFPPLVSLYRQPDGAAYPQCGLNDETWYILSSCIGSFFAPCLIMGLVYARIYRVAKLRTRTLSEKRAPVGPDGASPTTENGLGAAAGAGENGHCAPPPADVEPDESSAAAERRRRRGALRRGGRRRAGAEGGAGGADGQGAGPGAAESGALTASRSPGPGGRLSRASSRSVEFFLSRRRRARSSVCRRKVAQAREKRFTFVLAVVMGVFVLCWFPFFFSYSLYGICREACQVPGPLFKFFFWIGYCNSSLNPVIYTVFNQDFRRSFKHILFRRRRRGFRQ
A short description of assay [8]: inhibitors of larval lipid processing in zebrafish, primary screen, whole organism, PED6 fluorescence, gall bladder and intestine (AID 686;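 active = a full or partial loss of lipid-probe fluorescence in the fish gall bladder, intestine or both, judged by eye; inactive = no fluorescence loss, or compound toxic to the fish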;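 note: larvae 5 to 7 days old with five fish per well; signal comes from phospholipase A2 cleavage of quenched PED6 carried via bile; overnight exposure to compound and PED6 before scoring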). Particulars: Zebrafish larvae PED6 lipid processing, fluorescence scoring; screened at 20 µM (by protocol). In outline:
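Doses: 20 µM single dose. Test system: live zebrafish larvae aged 5-7 days, whole organism. Quantity: five larvae per well. Measured by: By-eye fluorescence microscopy. Reagent: ingested quenched lipid PED6 at 100 nM. Read-out: visual per-well fluorescence inhibition score. Times: overnight exposure of larvae to compound plus PED6.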

Assay [9] in a line: inhibitors of Chlamydomonas gravitaxis, primary screen, whole organism, Chlamydomonas reinhardtii, WT vs cilia-less mutant, absorbance, 96-well (AID 463189;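 active = inhibition at or above 50% relative to wild type and mutant plate controls; inactive = inhibition below 50%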;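 note: 0% = wild type cc124 cells in DMSO and 100% = ciliumless bld1 mutant cells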). Particulars: OD600 absorbance, 2 days, at 10 µM, stronger effect = higher value.
Setting [10] is: measured here: cell density z-score.
The mark [11] stands for this setting: measured here: nuclear c-Myc green intensity z-score.
Setting [12] is: measured here: nuclear pErk red intensity z-score, stronger effect = higher value.

SMILES strings stand for the structures. Activity calls are given as the source filed them.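 Rule for the calls, unless noted: active = compounds giving at least 50% inhibition in the cell-based MKP-3 phosphatase rescue imaging test; inactive = the rest.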

In general, inhibition refers to the change of the read-out against control, counted positive when it falls.

As for `Cc1cc(C)nc(CC(N)=O)n1`, in assay [1], the cell count was 623. Also, the inhibition is -3.1% (inactive) in [1], 3.3% (inactive) in assay [2], 6.04% (inactive) in assay [4] and 14.5% (inactive) in [9]. Further, the nuclei count in assay [2] came to 142%. The z-score stood at 0.214 in assay [3] (setting [10]), 0.0631 in assay [3] (setting [11]) and 0.457 in assay [3] (setting [12]). The fluorescence slope in [5] was -0.508 (inactive). The NADPH fluorescence slope in [6] was -4e-05 (inactive). Besides, the slope in [7] was 0.0046 (inactive). Moreover, the compound was called inactive in [8].
Take `CCOP(=O)(c1ccccc1)c1nc(-c2ccc(F)cc2)oc1N1CCCCC1` (configuration not stated): in assay [1], the cell count was found to be 658. Besides, the inhibition is 1.8% (inactive) in assay [1], -100% (inactive) in [2], 4.25% (inactive) in [4] and 2.55% (inactive) in assay [9]. Further, the nuclei count in [2] was determined as 136%. Further, the z-score in assay [3] (setting [10]) was 0.739; in [3] (setting [11]), -0.227; in [3] (setting [12]), 1.53. Moreover, in assay [5], the fluorescence slope was -0.529 (inactive). The NADPH fluorescence slope in [6] was -0.000105 (inactive). The slope in assay [7] is 0.00389 (inactive). Further, the call in [8] was inactive.
As to `O=C(O)C1CSCN1S(=O)(=O)c1cccc2nsnc12` (configuration not stated), the cell count in assay [1] stood at 539. Besides, the inhibition in assay [1] is -8.4% (inactive); in assay [2], -34% (inactive); in [4], -11.5% (inactive); in assay [9] it was -1.08% (inactive). The nuclei count in assay [2] was 120%. Besides, the z-score is -0.369 in assay [3] (setting [10]), 1.2 in assay [3] (setting [11]) and -0.893 in assay [3] (setting [12]). The fluorescence slope in assay [5] was -0.496 (inactive). Further, the NADPH fluorescence slope in assay [6] was -5.5e-05 (inactive). Besides, the slope in assay [7] was 0.00516 (inactive). Also, in [8], the result was inactive.
As to `Clc1ccccc1-c1nn2c(-c3ccccn3)nnc2s1`, the cell count in assay [1] stood at 603. In addition, the inhibition was -6.7% (inactive) in assay [1], -82.4% (inactive) in [2], -0.674% (inactive) in assay [4] and 48.8% (inactive) in assay [9]. In addition, the nuclei count in assay [2] was found to be 167%. Besides, the figures for the z-score in [3] (setting [10]), in assay [3] (setting [11]) and in assay [3] (setting [12]) were 0.327, 0.132 and -0.483, respectively. Moreover, the fluorescence slope in [5] is -0.404 (inactive). For the same compound, the NADPH fluorescence slope in assay [6] was -0.000155 (inactive). Besides, the slope in assay [7] is 0.00777 (inactive). For the same compound, the result in [8] was inactive.
With `CC(=O)N[C@H]1C[C@@H]1c1ccccc1`, the cell count in assay [1] amounted to 404. Further, the inhibition was -8.9% (inactive) in assay [1], 0.6% (inactive) in [2], 6.04% (inactive) in assay [4] and -14.5% (inactive) in [9]. In assay [2], this compound returned a nuclei count of 103%. The z-score in assay [3] (setting [10]) was 0.812; in assay [3] (setting [11]), -0.111; in assay [3] (setting [12]) it was -1.93. The fluorescence slope in assay [5] was -0.4 (inactive). Moreover, the NADPH fluorescence slope in assay [6] is 3.1e-05 (inactive). In assay [7], the slope is 0.00883 (inactive). Further, the compound was called inactive in [8].
`COCCCNc1nc2c(c(=O)n(C)c(=O)n2C)n1Cc1cccc(OC)c1`: the cell count in assay [1] stood at 434. In addition, the inhibition in assay [1] is -9.7% (inactive); in assay [2], -93.1% (inactive); in assay [4] it was 4.37% (inactive); in [9], -3.39% (inactive). This compound also displayed a nuclei count in assay [2] of 190%. In addition, the z-score in assay [3] (setting [10]) is 2.25; in assay [3] (setting [11]), -1.46; in [3] (setting [12]), -1.41. The fluorescence slope in [5] was -0.325 (inactive). Besides, the NADPH fluorescence slope in [6] was 1.1e-05 (inactive). Also, the slope in [7] was 0.00428 (inactive). Besides, in [8], the compound was classed as inactive.
Consider `CN(C)CC(O)COc1cccc(OCC(O)CN(C)C)c1` (configuration not stated), for which the cell count in [1] turned out to be 433. In addition, the inhibition was -6.5% (inactive) in assay [1], -137% (inactive) in assay [2], -7.28% (inactive) in [4] and -5.71% (inactive) in assay [9]. Also, the nuclei count in assay [2] worked out at 155%. The z-score in assay [3] (setting [10]) was -1.38; in [3] (setting [11]), -0.215; in [3] (setting [12]), 0.992. The fluorescence slope in assay [5] is -0.4 (inactive). Further, in assay [6], the NADPH fluorescence slope was -4.2e-05 (inactive). Further, the slope in assay [7] was 0.00531 (inactive). Also, the outcome in assay [8] was inactive.
`Cc1ccc(S(=O)(=O)c2cc3c(=O)n4ccccc4nc3n(C)c2=N)cc1`: the cell count in [1] amounted to 563. Also, the inhibition was -16.4% (inactive) in assay [1], -78% (inactive) in assay [2], -16.8% (inactive) in [4] and 1.37% (inactive) in assay [9]. Besides, in assay [2], the nuclei count amounted to 162%. Besides, the values for the z-score in assay [3] (setting [10]), in assay [3] (setting [11]) and in assay [3] (setting [12]) were 0.476, -0.181 and 0.227, respectively. The fluorescence slope in [5] is -0.453 (inactive). Moreover, the NADPH fluorescence slope in [6] is -3.3e-05 (inactive). For the same compound, the slope in assay [7] is 0.00439 (inactive). In addition, the outcome in [8] was inactive.
On to `CCOC(=O)c1[nH]c2ccc(OC)cc2c1NC(=O)CN1CCN(c2ccccn2)CC1`, for which the cell count in [1] turned out to be 551. The inhibition in [1] was -8.8% (inactive); in assay [2], -2.8% (inactive); in assay [4], -14% (inactive); in [9], -9.68% (inactive). In addition, the nuclei count in [2] turned out to be 157%. Also, the z-score in assay [3] (setting [10]) is -0.126; in assay [3] (setting [11]) it was 0.554; in assay [3] (setting [12]) it was 1.04. Besides, in [5], the fluorescence slope is -0.16 (inactive). Besides, in assay [6], the NADPH fluorescence slope was 2.2e-06 (inactive). Besides, the slope in assay [7] was 0.00466 (inactive). Besides, in assay [8], the compound was classed as inactive.
Turning to `CC(C)CC(C(=O)O)C(C)CC(=O)Nc1ccn(-c2ccccc2)n1` (configuration not stated), the cell count in [1] came to 345. For the same compound, the inhibition in assay [1] was -19.4% (inactive); in [2] it was -326% (inactive); in assay [4] it was 15.1% (inactive); in assay [9], 13.3% (inactive). Also, the nuclei count in assay [2] was determined as 150%. Besides, the z-score is 1.41 in assay [3] (setting [10]), -1.41 in assay [3] (setting [11]) and -0.175 in assay [3] (setting [12]). Also, the fluorescence slope in assay [5] was -0.401 (inactive). In addition, in [6], the NADPH fluorescence slope is -3.3e-05 (inactive). For the same compound, the slope in assay [7] was 0.0075 (inactive). In [8], the outcome was inactive.
In the case of `COc1ccc(N/C(=N\c2nc(C)cc(C)n2)NC(=O)C(C)C)cc1OC`, the cell count in assay [1] was 568. Besides, the inhibition is -6% (inactive) in assay [1], -158% (inactive) in [2], 3.97% (inactive) in assay [4] and 1.34% (inactive) in [9]. The nuclei count in [2] was 138%. For the same compound, the z-score was determined as 0.3 in [3] (setting [10]), 1.29 in [3] (setting [11]) and 0.284 in [3] (setting [12]). In addition, the fluorescence slope in assay [5] was -0.481 (inactive). The NADPH fluorescence slope in assay [6] is -3.5e-05 (inactive). Moreover, the slope in assay [7] is 0.00493 (inactive). Further, the compound was called inactive in assay [8].
On to `CCCSc1nc(C)c(CC(=O)OCC)c(=O)[nH]1`, for which the cell count in assay [1] turned out to be 573. Moreover, the inhibition was -10.2% (inactive) in [1], -162% (inactive) in [2], 1.98% (inactive) in assay [4] and 6.42% (inactive) in assay [9]. Besides, the nuclei count in assay [2] is 138%. Also, the z-score in assay [3] (setting [10]) is -0.128; in assay [3] (setting [11]) it was -1.19; in assay [3] (setting [12]) it was 1.09. The fluorescence slope in assay [5] is -0.508 (inactive). Moreover, the NADPH fluorescence slope in assay [6] is -6e-05 (inactive). For the same compound, the slope in assay [7] is 0.008 (inactive). Further, the compound was called inactive in [8].
For `CCOC(=O)c1[nH]c2cc3c(cc2c1NC(=O)CN1CCC2(CC1)OCCO2)OCO3`, the cell count in assay [1] amounted to 466. Also, the inhibition in assay [1] is -3.8% (inactive); in assay [2], 7.6% (inactive); in assay [4], 22.8% (inactive); in assay [9], -16.4% (inactive). Moreover, the nuclei count in assay [2] stood at 111%. The z-score is 0.45 in [3] (setting [10]), 1.98 in assay [3] (setting [11]) and -0.82 in assay [3] (setting [12]). Further, in [5], the fluorescence slope was -0.0748 (inactive). Besides, the NADPH fluorescence slope in assay [6] was 5.8e-07 (inactive). In addition, the slope in assay [7] is 0.00639 (inactive). In addition, the result in [8] was inactive.
`CCCCn1c(-c2ccc(Cl)cc2)nc2c(=O)n(C)c(=O)[nH]c21`: the cell count in [1] was 453. The inhibition in [1] was -18.9% (inactive); in [2], -400% (inactive); in [4] it was 11% (inactive); in [9], -2.64% (inactive). For the same compound, the nuclei count in assay [2] is 197%. Moreover, the z-score in assay [3] (setting [10]) was 0.0253; in assay [3] (setting [11]), -0.817; in assay [3] (setting [12]), 1.4. The fluorescence slope in assay [5] is -0.398 (inactive). Also, in assay [6], the NADPH fluorescence slope is -5.4e-06 (inactive). Also, the slope in [7] was 0.00511 (inactive). Also, the result in assay [8] was inactive.
